UCH37 inh = inhibitors of human UCH37 deubiquitinase, primary screen, biochemical, Ub-AMC cleavage, fluorescence | Ubiquitin carboxyl-terminal hydrolase isozyme L5 (Homo sapiens), Q9Y5K5 | purified proteasome/UCH37 | inhibition, % (concentration not given with the values) | actives 0.33% (n = 330,000) | AID 588478, 2011;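 active = mean inhibition over replicate wells above about 20%, limit read from the data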;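 note: 0% = compound-free wells with enzyme and 100% = wells lacking proteasome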
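Reagent: Ub-AMC substrate; assay system: Proteasome-associated human UCH37 deubiquitinase; controls: no-proteasome and no-compound wells; read-out: % inhibition of Ub-AMC cleavage fluorescence; timing: 30 min preincubation with enzyme, 25 min cleavage at room temperature; signal: AMC fluorescence from Ub-AMC cleavage, excitation 355 nm, emission 460 nm; buffer or medium: Tris-HCl pH 7.4 plus ovalbumin, ATP-MgCl2, DTT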
HKDC1 inhibitor = HKDC1 hexokinase inhibitors, primary screen, biochemical, fluorescence, uHTS; Q2TB90; recombinant HKDC1, G6PDH/diaphorase resazurin coupled fluorescence; inhibition, % at 20 µM; actives 0.16% (n = 340,000);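 active = inhibition above about 35% when tested at 20 µM, limit read from the data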;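 note: plate controls were DMSO wells with enzyme for no effect and DMSO wells lacking enzyme for full effect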
Target sequence (Q2TB90 whole entry, looked up): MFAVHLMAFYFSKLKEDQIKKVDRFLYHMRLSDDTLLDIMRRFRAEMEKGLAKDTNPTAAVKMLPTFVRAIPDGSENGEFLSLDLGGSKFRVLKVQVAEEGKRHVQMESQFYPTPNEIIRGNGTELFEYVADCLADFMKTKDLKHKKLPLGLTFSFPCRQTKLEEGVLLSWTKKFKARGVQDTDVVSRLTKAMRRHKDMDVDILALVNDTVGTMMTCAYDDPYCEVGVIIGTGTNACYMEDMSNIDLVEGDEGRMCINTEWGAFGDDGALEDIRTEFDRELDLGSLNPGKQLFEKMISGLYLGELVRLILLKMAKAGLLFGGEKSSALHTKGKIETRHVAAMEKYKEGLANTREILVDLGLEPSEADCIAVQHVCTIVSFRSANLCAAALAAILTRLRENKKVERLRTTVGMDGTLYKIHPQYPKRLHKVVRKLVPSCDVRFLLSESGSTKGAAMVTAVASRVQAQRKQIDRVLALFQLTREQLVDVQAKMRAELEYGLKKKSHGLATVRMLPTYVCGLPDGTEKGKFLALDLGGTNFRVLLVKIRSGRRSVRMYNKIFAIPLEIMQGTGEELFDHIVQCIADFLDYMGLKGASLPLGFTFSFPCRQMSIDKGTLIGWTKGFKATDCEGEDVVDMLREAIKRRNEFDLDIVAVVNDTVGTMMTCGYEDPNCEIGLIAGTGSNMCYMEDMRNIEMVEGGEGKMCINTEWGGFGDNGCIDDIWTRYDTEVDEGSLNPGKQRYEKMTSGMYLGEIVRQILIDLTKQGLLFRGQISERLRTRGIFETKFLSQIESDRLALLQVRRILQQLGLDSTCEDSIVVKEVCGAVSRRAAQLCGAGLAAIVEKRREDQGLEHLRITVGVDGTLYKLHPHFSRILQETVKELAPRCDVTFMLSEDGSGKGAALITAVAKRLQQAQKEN
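Test system: recombinant HKDC1 (HK5) hexokinase enzyme, produced in-house / Doses: 20 µM test compound, 1% DMSO / Timing: 90 min, room temperature / Detection: G6PDH/diaphorase-coupled fluorescence, 1 mM NADP, 100 µM resazurin, 525/613 nm / Control set: DMSO wells with and without enzyme mix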
PfGluPho inh = PfG6PD enzyme inhibitors, primary screen, biochemical, fluorescence intensity, uHTS | AID 504690, 2011 | inhibition, % at 20 µM | actives 0.78% (n = 350,000) | PfGluPho enzyme, NADPH resazurin-diaphorase fluorescence | glucose-6-phosphate dehydrogenase-6-phosphogluconolactonase (Plasmodium falciparum 3D7);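 active = inhibition reaching at least a set limit at 20 µM in the primary screen, cut at about 59% in these data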;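 note: 0% = DMSO wells with substrate and 100% = DMSO wells lacking glucose-6-phosphate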
aDG glyco up = activators of alpha-DG glycosylation, primary screen, uHTS, Pro5-aDG cells, AlphaScreen. alpha-DG glycosylation AlphaScreen (IIH6); 0% Pro5, 100% B10-LARGE cell signal. activation, % at 10 µM. actives 0.22% (n = 360,000);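 active = activation of at least 8% versus controls, or a plate z-score of at least 8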;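 note: Pro5 are CHO cells carrying HIG-tagged alpha-DG that lacks glycosylation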
Cardio protect = cardioprotection against H2O2-induced cell death, primary screen, uHTS, H9c2 cells, ATPLite luminescence; H9c2 cardiomyocytes, H2O2 injury protection, 2 h; protection from H2O2 cell death, % at 20 µM; AID 588492, 2011; actives 0.63% (n = 360,000);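 active = compounds giving at least 50% protection of heart cells from peroxide-induced death in the single-dose screen, raw or plate-pattern-corrected value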;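 note: 0% = DMSO wells with peroxide and 100% = DMSO wells without peroxide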
Beta2AR agonist = beta2AR agonists driving receptor internalization, primary screen, cell-based, FAP fluorogen, flow cytometry | Beta-2 adrenergic receptor (Homo sapiens), P07550 | Am2.2-beta2AR cells | response, % (test concentration not listed) | actives 0.43% (n = 340,000);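 active = response above a set limit, near 3 SD of response in nonfluorescent compounds, cut at about 42% in these data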
PfG6PD confirm = PfG6PD inhibitors, hit retest, confirmation, biochemical, fluorescence intensity, single concentration | shares compounds with PfGluPho inh | recombinant PfGluPho, NADPH-diaphorase-resazurin fluorescence | inhibition, % at 20 µM | actives 34% (n = 2,400);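 active = inhibition of at least 50% at 20 µM in any single replicate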;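 note: 0% = DMSO with substrate and 100% = DMSO lacking glucose-6-phosphate substrate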
Diaphorase 10uM = diaphorase inhibitors and chemical oxidizers, confirmation, counter-screen for P. falciparum G6PD inhibitor project, biochemical, fluorescence intensity, 10 µM NADPH; actives 39% (n = 820); diaphorase-coupled resazurin reduction, NADPH 10 uM; AID 504862, 2011; shares compounds with PfGluPho inh; inhibition, % at 20 µM;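 active = average inhibition reaching 50% or more with the compound at 20 µM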;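 note: resorufin red fluorescence formed as diaphorase reduces resazurin using NADPH; 0% = DMSO with enzyme and 100% = DMSO without enzyme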
Diaph ctr 30uM = diaphorase inhibitors and chemical oxidizers, confirmation, counter-screen for P. falciparum G6PD inhibitor project, biochemical, fluorescence intensity, 30 µM NADPH | shares compounds with PfGluPho inh | Diaphorase/resazurin coupled assay, resorufin fluorescence | inhibition, % at 20 µM | actives 29% (n = 820) | AID 504863, 2011;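 active = inhibition averaging 50% or more, tested at 20 µM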;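 note: 0% = DMSO with enzyme and 100% = DMSO wells lacking diaphorase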
The depositor's hits bear a star; x = no result shown. Only some compounds are listed: those with a hit (about 2.1% of all), similar ones and a draw of the others.

SMILES	UCH37 inh	HKDC1 inhibitor	PfGluPho inh	aDG glyco up	Cardio protect	Beta2AR agonist	PfG6PD confirm	others
O=c1cc2oc3cc(O)c(O)cc3c(-c3ccccc3O)c-2cc1O	14.5	31.4	12.6	-0.2	0.2	-29.0	x
Cc1ccc(S(=O)(=O)/N=C2/C=C(C3C(=O)CC(C)(C)CC3=O)C(=O)c3ccccc32)cc1	x	28.1	72.4*	3.2	-8.1	8.2	73.4*	Diaphorase 10uM=43.3;Diaph ctr 30uM=45.5
CCOC(=O)c1cnc(-c2cccc(OC)c2)[nH]c1=O	-3.9	-8.0	96.4*	-0.2	-0.8	4.2	78.3*	Diaphorase 10uM=74.8*;Diaph ctr 30uM=56.0*
COc1ccc(C=NNC(=S)Nc2ccccc2)cc1COc1ccccc1F	2.1	x	x	x	x	x	x
COc1ccc(NC(=O)n2ncc3c(C)cccc32)cc1	1.0	2.0	68.8*	0.1	-11.3	-4.8	20.3
CC(=O)OCCCNc1cc(Sc2nc3ccccc3s2)c2nonc2c1[N+](=O)[O-]	x	22.4	99.4*	-0.2	-24.9	-241.5	63.2*	Diaphorase 10uM=-17.6;Diaph ctr 30uM=-10.5
CCOc1cccc(C=NNC(=S)Nc2cc(S(=O)(=O)N3CCOCC3)ccc2N2CCOCC2)c1O	0.8	x	x	x	x	x	x
CCn1cc(C=NO)c(C)n1	4.3	x	x	x	x	x	x
CC(C)OC(=O)c1ccc(NC(=O)c2cccc(-n3cnnn3)c2)cc1	0.3	1.3	-1.8	0.7	-5.0	4.3	x
COc1ccc(NC(C)C(=O)N/N=C/c2cc(Br)ccc2OC)cc1 (stereo not drawn)	x	-1.4	85.8*	0.7	-3.2	-5.7	62.4*	Diaphorase 10uM=47.1;Diaph ctr 30uM=40.7
Cc1ccc(C(=O)NC(=S)Nc2ccc(-c3ccc(CO)o3)cc2)cc1	4.1	-11.4	6.7	1.3	-9.9	-2.5	x
Cc1cc(C)nc(NN=Cc2ccccc2OCc2ccc(Br)cc2)n1	0.6	x	x	x	x	x	x
O=C(Cc1cccc2ccccc12)NN=Cc1ccc2cccc(O)c2n1	3.8	x	x	x	x	x	x
O=C(NN=Cc1cn(-c2ccccc2)nc1-c1ccc2c(c1)OCCO2)c1ccncc1	-8.8	x	x	x	x	x	x
CC(C)NC(=O)COc1ccc(/C=N/NS(=O)(=O)c2ccccc2)cc1	x	-6.7	13.8	-0.2	-3.5	0.9	x
CCN(CC)S(=O)(=O)c1ccc(NN=Cc2cccnc2)nc1	10.8	x	x	x	x	x	x
CCCc1nnc(NC(=O)c2cccc(OC)c2)s1	4.9	-3.5	63.0*	-0.1	6.6	11.6	15.4
CC(=O)N1CCN(c2ncnc3sc(-c4ccccc4)cc23)CC1	-38.2	-3.9	23.5	0.0	21.9	-18.4	x
Cc1ccc(-c2csc3n[nH]c(=S)n23)cc1	0.9	-0.6	62.6*	0.2	-7.1	2.2	40.3
N#Cc1cn(CCCOc2ccccc2)c2ccccc12	2.3	5.8	61.0*	-0.1	-8.4	5.7	19.9
O=[N+]([O-])c1cc(Cl)c2cccnc2c1O	16.3	5.8	7.3	-0.4	-7.3	2.2	x
CCc1ccc(CNc2ccc(O)cc2)cc1	-2.9	23.7	84.9*	1.8	-13.9	10.8	42.6
COc1ccc(C(C)=NNC(=O)c2cc(-c3cccnc3)nc3ccccc23)cc1	-4.4	x	x	x	x	x	x
CCc1sc(C(=O)Nc2nc(C)cs2)cc1C	-0.7	2.3	60.8*	0.1	-13.3	-0.5	11.1
Nc1c(C(=O)Nc2cccc(C(=O)O)c2)sc2nc3c(cc12)CCCC3	x	3.5	31.7	-0.1	-16.1	-2.5	x
SMILES	UCH37 inh	HKDC1 inhibitor	PfGluPho inh	aDG glyco up	Cardio protect	Beta2AR agonist	PfG6PD confirm	others
Nc1nc2cc(S(=O)(=O)N3CCOCC3)ccc2o1	6.5	-14.7	68.8*	-0.1	-6.0	-0.7	24.9
COc1ccccc1NS(=O)(=O)c1cc(NC(=O)C2CCC2)ccc1N1CCCCC1	2.1	-3.3	60.0*	0.1	-5.4	-2.5	26.9
COc1ccc(OC)c(C=NNC(=O)c2cc3c(OC)c(OC)ccc3[nH]2)c1	-7.9	x	x	x	x	x	x
COc1ccc2c(c1)CC(C(=O)Nc1ccc(Cl)cc1)C(=NO)O2 (stereo not drawn)	4.9	x	x	x	x	x	x
CN(CC(=O)Nc1c(Cl)cccc1Cl)C(=O)CCC(=O)c1ccccc1	3.6	-4.7	-6.3	0.1	-2.7	3.6	x
OCCN1CCN(C(=S)c2ccc(Cl)c(Cl)c2)CC1	11.5	-3.4	64.2*	0.2	-5.3	3.2	53.3*	Diaphorase 10uM=-12.6;Diaph ctr 30uM=-1.4
O=C(Nc1sc2c(c1C(=O)O)CCC2)c1cccc(Cl)c1	9.4	4.9	62.4*	0.0	-3.1	5.0	35.0
Nc1ccccc1O	2.8	9.3	29.7	1.8	-11.6	15.2	x
CC(=NNC(=O)CC1N=C(Cc2ccccc2)NNC1=O)c1ccc(Br)cc1 (stereo not drawn)	4.7	x	x	x	x	x	x
O=C(NN=Cc1ccccc1O)C1CC(=O)N(c2ccc(Cl)cc2)C1 (stereo not drawn)	-39.2	x	x	x	x	x	x
COc1cc(C=NNC(=O)CNC(=O)c2ccccc2)ccc1OC(=O)c1cccs1	3.0	x	x	x	x	x	x
COCC(=O)N/N=C/c1ccc(Sc2nc3ccccc3s2)o1	x	1.3	59.5*	-0.1	-1.5	-2.2	21.1
COc1cccc(-c2sc3ccccc3c2-c2ccc(OCCN3CCCC3)cc2)c1	x	-0.3	5.6	1.5	-12.2	20.3	x
CCOC(=O)/C(=C\c1cccc(O)c1)c1nc2sc(C)c(C)c2c(=O)[nH]1	1.6	3.4	68.7*	0.4	-9.6	11.7	20.2
CCC(C)c1ccccc1OCCn1ccnc1 (stereo not drawn)	-0.5	1.7	70.0*	1.6	-9.7	-13.0	56.1*	Diaphorase 10uM=35.3;Diaph ctr 30uM=31.4
COc1cc(/C=C2\CC/C(=C\c3cc(OC)c(O)c(OC)c3)C2=O)cc(OC)c1O	9.8	28.7	63.1*	-0.2	65.2*	11.6	67.2*	Diaphorase 10uM=18.4;Diaph ctr 30uM=17.1
Clc1ccc(-c2cn3cc(Cl)ccc3n2)cc1	-9.5	0.1	72.2*	0.0	-12.3	-2.1	33.8

Compound activity deposited in PubChem BioAssay by several laboratories.
